Experiment: Displacement of [3H]epibatidine from nAChR in rat cerebral cortex
Type: tissue-based
Procedure, shortened: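 Rat cerebral cortex membranes used as receptor source; competition binding against the radioligand [3H]epibatidine. Ki values given as mean ± SEM of three experiments, each run in triplicate.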

SMILES	Ki [µM]
COCC#Cc1cncc(OC[C@@H]2CCCN2C)c1	0.0047
COCCOCC#Cc1cncc(OC[C@@H]2CCCN2C)c1	0.015
COCCOCCOCCOC(=O)N1CC[N+](C)(C)CC1	48
COCCOCCOC(=O)N1CC[N+](C)(C)CC1	8.2
COCCOC(=O)N1CC[N+](C)(C)CC1	3
COCCOCCOCCOCCOC(=O)N1CC[N+](C)(C)CC1	26
COCCOCCOCCOCCOCC#Cc1cncc(OC[C@@H]2CCCN2C)c1	0.03
COCCOC(=O)NCC[N+](C)(C)C	54
COCCOCCOC(=O)NCC[N+](C)(C)C	32
COCCOCCOCC#Cc1cncc(OC[C@@H]2CCCN2C)c1	0.0075
COC(=O)N1CC[N+](C)(C)CC1	0.67
COCCOCCOCCOC(=O)NCC[N+](C)(C)C	70
CC(=O)N1CC[N+](C)(C)CC1 [ACETYLDIMETHYLPIPERAZINIUM IODIDE]	3.6
COCCOCCOCCOCCOCCOCCOCC#Cc1cncc(OC[C@@H]2CCCN2C)c1	0.063
COCCOCCOCCOCCOCCOC(=O)N1CC[N+](C)(C)CC1	38
COCCOCCOCCOCC#Cc1cncc(OC[C@@H]2CCCN2C)c1	0.015
CN1CCC[C@H]1COc1cncc(C#CCO)c1	0.0031
COCCOCCOCCOCCOC(=O)NCC[N+](C)(C)C	150
COCCOCCOCCOCCOCCOCC#Cc1cncc(OC[C@@H]2CCCN2C)c1	0.04
COCCOCCOCCOCCOCCOCCOC(=O)NCC[N+](C)(C)C	30
COC(=O)NCC[N+](C)(C)C	14
COCCOCCOCCOCCOCCOC(=O)NCC[N+](C)(C)C	190
COCCOCCOCCOCCOCCOCCOC(=O)N1CC[N+](C)(C)CC1	19
